Measured values reported in article PMC4387010 (Nuclear medicine and biology, 2014).
Where two headings read alike, the source gives them in different places.

Assays:
[1] = previously studied radioiodinated α7-nAChR radioligand; cited from earlier work
α7-nAChR [2] = biological target: α7-nAChR (Mus musculus, UniProt P49582); assay: Blockade of [^125I]iodo-ASEM binding in CD-1 mouse brain by s.c. blockers; type: in vivo, CD-1 mice; conditions: for inhibition of [^125I]iodo-ASEM binding by blocker: SSR180711 2 mg/kg s.c., 180 min post-injection; for reduction of [^125I]iodo-ASEM accumulation in mouse brain by blocker: CB, Hipp, Ctx, Coll, 180 min, P > 0.05 vs vehicle
Sequence of α7-nAChR (Mus musculus, UniProt P49582) (P49582 23-502): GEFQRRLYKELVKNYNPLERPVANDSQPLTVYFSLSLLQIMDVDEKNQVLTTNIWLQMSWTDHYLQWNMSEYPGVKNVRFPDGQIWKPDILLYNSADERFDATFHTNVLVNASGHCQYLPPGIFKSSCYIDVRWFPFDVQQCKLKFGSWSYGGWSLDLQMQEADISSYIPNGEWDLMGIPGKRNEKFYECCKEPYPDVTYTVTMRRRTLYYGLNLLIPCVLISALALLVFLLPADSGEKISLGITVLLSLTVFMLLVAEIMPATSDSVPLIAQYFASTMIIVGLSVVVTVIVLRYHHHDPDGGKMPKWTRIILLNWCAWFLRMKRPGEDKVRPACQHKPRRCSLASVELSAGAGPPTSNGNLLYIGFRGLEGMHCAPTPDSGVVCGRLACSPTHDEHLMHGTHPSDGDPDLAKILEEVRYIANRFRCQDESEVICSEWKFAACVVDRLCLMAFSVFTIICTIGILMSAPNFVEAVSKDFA

α7-nAChR [3] = biological target: α7-nAChR (Rattus norvegicus, UniProt Q05941); type: binding
Sequence of α7-nAChR (Rattus norvegicus, UniProt Q05941) (Q05941 23-502): as the sequence (P49582 23-502) above, with T402A counted along it

α4β2-nAChR = α4β2-nAChR (Homo sapiens, UniProt P17787+P43681); type: binding; conditions: for α7-nAChR Binding selectivity α7/α4β2: ratio of Ki values
Sequence of α4β2-nAChR (P17787 26-502): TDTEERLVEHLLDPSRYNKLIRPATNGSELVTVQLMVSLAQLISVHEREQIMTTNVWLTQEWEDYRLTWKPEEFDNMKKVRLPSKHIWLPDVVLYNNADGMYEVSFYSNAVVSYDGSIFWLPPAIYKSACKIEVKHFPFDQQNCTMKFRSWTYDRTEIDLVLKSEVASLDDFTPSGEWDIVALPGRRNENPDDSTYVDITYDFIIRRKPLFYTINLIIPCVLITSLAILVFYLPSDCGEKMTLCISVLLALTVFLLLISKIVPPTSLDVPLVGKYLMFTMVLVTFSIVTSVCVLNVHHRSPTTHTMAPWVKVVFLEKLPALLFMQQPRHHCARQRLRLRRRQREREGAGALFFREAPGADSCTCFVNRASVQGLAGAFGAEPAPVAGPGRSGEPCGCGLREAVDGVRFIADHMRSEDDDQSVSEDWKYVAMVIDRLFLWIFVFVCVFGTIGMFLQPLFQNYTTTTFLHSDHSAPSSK
Sequence of α4β2-nAChR (P43681 29-627): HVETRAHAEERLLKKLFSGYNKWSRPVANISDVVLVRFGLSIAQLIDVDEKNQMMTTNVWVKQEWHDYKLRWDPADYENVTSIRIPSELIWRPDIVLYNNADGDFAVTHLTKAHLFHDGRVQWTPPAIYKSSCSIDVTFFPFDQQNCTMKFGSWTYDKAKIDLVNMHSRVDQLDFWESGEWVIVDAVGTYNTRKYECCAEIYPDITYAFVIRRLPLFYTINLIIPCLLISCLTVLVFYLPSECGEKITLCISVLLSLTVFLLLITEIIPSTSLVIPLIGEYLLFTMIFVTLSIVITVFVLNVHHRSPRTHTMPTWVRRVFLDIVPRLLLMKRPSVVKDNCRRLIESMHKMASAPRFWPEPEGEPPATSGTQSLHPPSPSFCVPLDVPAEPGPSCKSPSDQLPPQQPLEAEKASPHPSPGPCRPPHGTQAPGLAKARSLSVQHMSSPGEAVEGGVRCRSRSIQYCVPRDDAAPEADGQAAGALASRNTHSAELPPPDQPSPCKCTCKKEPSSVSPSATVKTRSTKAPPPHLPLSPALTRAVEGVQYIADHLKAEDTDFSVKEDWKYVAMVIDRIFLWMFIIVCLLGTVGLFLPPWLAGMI

[4] = Regional brain distribution; type: in vivo, CD-1 mice; conditions: for Regional brain distribution: i.v., mean ± SD (n=3)
Summary of the method: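 Male CD-1 mice (25–30 g) got the radioiodinated test compound by lateral tail vein: 3 μCi, specific radioactivity 1600 mCi/μmol, in 0.2 mL saline. Mice were killed by cervical dislocation at various times (three per time point). Brains were dissected on ice, and regions were weighed and γ-counted alongside injectate standards. Uptake was expressed as %ID/g tissue.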

α3β4-nAChR = α3β4-nAChR (Homo sapiens, UniProt P30926+P32297); type: binding
Sequence of α3β4-nAChR (P32297 32-505): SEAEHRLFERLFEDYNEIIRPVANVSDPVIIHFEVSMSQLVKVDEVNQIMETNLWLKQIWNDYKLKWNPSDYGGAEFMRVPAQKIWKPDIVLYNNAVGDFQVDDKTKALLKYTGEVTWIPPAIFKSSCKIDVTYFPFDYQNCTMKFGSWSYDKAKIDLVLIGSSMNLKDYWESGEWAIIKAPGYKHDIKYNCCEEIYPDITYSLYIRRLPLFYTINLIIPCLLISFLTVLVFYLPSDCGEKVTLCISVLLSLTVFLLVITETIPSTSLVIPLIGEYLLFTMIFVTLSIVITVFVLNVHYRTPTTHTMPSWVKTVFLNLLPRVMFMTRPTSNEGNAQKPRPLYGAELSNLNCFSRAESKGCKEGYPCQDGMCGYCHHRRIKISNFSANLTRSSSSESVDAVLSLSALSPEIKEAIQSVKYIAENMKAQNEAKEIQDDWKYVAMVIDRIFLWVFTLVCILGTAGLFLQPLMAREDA
Sequence of α3β4-nAChR (P30926 22-498): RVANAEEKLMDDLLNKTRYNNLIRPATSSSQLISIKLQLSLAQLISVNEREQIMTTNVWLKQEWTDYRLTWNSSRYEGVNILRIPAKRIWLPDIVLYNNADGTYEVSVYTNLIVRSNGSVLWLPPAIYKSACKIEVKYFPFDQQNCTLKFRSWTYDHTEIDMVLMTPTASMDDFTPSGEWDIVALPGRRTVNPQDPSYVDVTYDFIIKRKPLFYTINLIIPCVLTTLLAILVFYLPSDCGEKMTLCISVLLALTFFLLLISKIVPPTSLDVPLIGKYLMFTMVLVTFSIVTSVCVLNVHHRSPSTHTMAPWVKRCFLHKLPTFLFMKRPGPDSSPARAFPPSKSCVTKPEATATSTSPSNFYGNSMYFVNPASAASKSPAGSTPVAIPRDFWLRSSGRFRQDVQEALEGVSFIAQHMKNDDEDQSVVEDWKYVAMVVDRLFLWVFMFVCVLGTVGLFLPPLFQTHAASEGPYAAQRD

[125I]c1occc1-c1cnc2c(c1)C[C@@]1(CN3CCC1CC3)O2 [(1S,2R,4S)-5′-(2-[^125I]iodofuran-3-yl)-3′H-4-azaspiro[bicyclo[2.2.2]octane-2,2′-furo[2,3-b]pyridine]]
colliculus to cerebellum ratio [1]: ~ 2.5

O=C(Oc1ccc(Br)cc1)N1CCN2CCC1CC2 [SSR180711]
inhibition of [^125I]iodo-ASEM binding by blocker (α7-nAChR [2]; cerebellum, P = 0.27): the blockade was negligible | inhibition of [^125I]iodo-ASEM binding by blocker (α7-nAChR [2]; superior and inferior colliculi and hippocampus, P < 0.01): significantly inhibited

O=S1(=O)c2cc(N3CCN4CCC3CC4)ccc2-c2cccc([125I])c21 [[^125I]iodo-ASEM, 3-(1,4-Diazabicyclo[3.2.2]nonan-4-yl)-6-[^125I]iododibenzo[b,d]thiophene 5,5-dioxide]
Ki (α7-nAChR [3]): 0.5 nM | α7-nAChR Binding selectivity α7/α4β2 (α4β2-nAChR): 3,414 | Regional brain distribution ([4]; Cerebellum, 5 min): 4.25±0.42 %ID/g tissue | Regional brain distribution ([4]; Cerebellum, 20 min): 5.20±2.08 %ID/g tissue | Regional brain distribution ([4]; Cerebellum, 60 min): 2.56±0.35 %ID/g tissue | Regional brain distribution ([4]; Cerebellum, 120 min): 1.41±0.08 %ID/g tissue | Regional brain distribution ([4]; Cerebellum, 180 min): 0.76±0.15 %ID/g tissue | Regional brain distribution ([4]; Cerebellum, 240 min): 0.38±0.05 %ID/g tissue | Regional brain distribution ([4]; Cerebellum, 360 min): 0.21±0.04 %ID/g tissue | Regional brain distribution ([4]; Cortex, 5 min): 4.78±0.47 %ID/g tissue | Regional brain distribution ([4]; Cortex, 20 min): 6.25±0.28 %ID/g tissue | Regional brain distribution ([4]; Cortex, 60 min): 6.50±0.57 %ID/g tissue | Regional brain distribution ([4]; Cortex, 120 min): 4.29±0.42 %ID/g tissue | Regional brain distribution ([4]; Cortex, 180 min): 2.74±0.55 %ID/g tissue | Regional brain distribution ([4]; Cortex, 240 min): 1.40±0.06 %ID/g tissue | Regional brain distribution ([4]; Cortex, 360 min): 0.72±0.12 %ID/g tissue | Regional brain distribution ([4]; Hippocampus, 5 min): 3.63±0.40 %ID/g tissue | Regional brain distribution ([4]; Hippocampus, 20 min): 5.09±0.86 %ID/g tissue | Regional brain distribution ([4]; Hippocampus, 60 min): 4.40±0.12 %ID/g tissue | Regional brain distribution ([4]; Hippocampus, 120 min): 3.40±2.03 %ID/g tissue | Regional brain distribution ([4]; Hippocampus, 180 min): 2.66±0.58 %ID/g tissue | Regional brain distribution ([4]; Hippocampus, 240 min): 1.70±0.28 %ID/g tissue | Regional brain distribution ([4]; Hippocampus, 360 min): 0.97±0.12 %ID/g tissue | Regional brain distribution ([4]; Rest of brain, 5 min): 3.89±0.42 %ID/g tissue | Regional brain distribution ([4]; Rest of brain, 20 min): 4.90±0.24 %ID/g tissue | Regional brain distribution ([4]; Rest of brain, 60 min): 4.60±0.18 %ID/g tissue | Regional brain distribution ([4]; Rest of brain, 120 min): 3.24±0.26 %ID/g tissue | Regional brain distribution ([4]; Rest of brain, 180 min): 2.09±0.40 %ID/g tissue | Regional brain distribution ([4]; Rest of brain, 360 min): 0.57±0.05 %ID/g tissue | Regional brain distribution ([4]; Superior & inferior Colliculi, 5 min): 4.09±0.71 %ID/g tissue | Regional brain distribution ([4]; Superior & inferior Colliculi, 20 min): 5.50±0.51 %ID/g tissue | Regional brain distribution ([4]; Superior & inferior Colliculi, 60 min): 5.14±0.20 %ID/g tissue | Regional brain distribution ([4]; Superior & inferior Colliculi, 120 min): 4.37±0.57 %ID/g tissue | Regional brain distribution ([4]; Superior & inferior Colliculi, 180 min): 3.16±0.75 %ID/g tissue | Regional brain distribution ([4]; Superior & inferior Colliculi, 240 min): 1.50±0.28 %ID/g tissue | Regional brain distribution ([4]; Superior & inferior Colliculi, 360 min): 0.87±0.08 %ID/g tissue | colliculus to cerebellum ratio, maximum ([4]; at 180 min post-injection, CD-1 mice): 4.2

O=c1cccc2n1C[C@@H]1CNC[C@H]2C1 [cytisine]
reduction of [^125I]iodo-ASEM accumulation in mouse brain by blocker (α7-nAChR [2]; cytisine 0.5 mg/kg s.c.): neither cytisine nor ondansetron reduced

O=S1(=O)c2cc(N3CCN4CCC3CC4)ccc2-c2cccc(I)c21 [iodo-ASEM]
Ki (α7-nAChR [3]; α7 (rat), HEK-293 membranes, [^3H]epibatidine, mean ± SEM (n=3)): 0.5 ± 0.2 nM | α7-nAChR Binding selectivity α7/α3β4 (α3β4-nAChR; ratio of Ki values): α7/α3β4 = 90 | Ki (α3β4-nAChR; α3β4 (human), HEK-293 membranes, [^3H]epibatidine, mean ± SEM (n=3)): 45 ± 8 nM | α7-nAChR Binding selectivity α7/α4β2 (α4β2-nAChR): α7/α4β2 = 3,414 | Ki (α4β2-nAChR; α4β2 (human), HEK-293 membranes, [^3H]epibatidine, mean ± SEM (n=3)): 1710 ± 373 nM

Cc1nccn1CC1CCc2c(c3ccccc3n2C)C1=O (centres unmarked) [ondansetron]
reduction of [^125I]iodo-ASEM accumulation in mouse brain by blocker (α7-nAChR [2]; ondansetron 2 mg/kg s.c.): neither cytisine nor ondansetron reduced
